Jurkat NFkB inh: inhibitors of induced NF-kB luciferase reporter, primary screen, TCR NF-kB activation inhibitor project, cell-based, luminescence, uHTS; Jurkat, PMA/ionomycin-induced NF-kB luciferase reporter; actives 0.53% (n = 330,000); inhibition, % at 4 µM; in the data active = inhibition above about 50%
697 NFkB inh: inhibitors of PMA/ionomycin-induced NF-kB reporter, 697 cells, primary screen, B-cell NF-kB inhibitor project, cell-based, luminescence, uHTS; actives 0.33% (n = 330,000); inhibition, % at 4 µM; 697 B-cell NF-kB luciferase reporter, 16 h; in the data active = inhibition above about 35%
HSF-1 act: HSF-1 activators, primary screen, NIH3T3-HGL cells, MG132 stress, luminescence, single point | NIH3T3-HGL HSF-1 luciferase reporter, 8 h; 100% = twice DMSO control signal | activation, % at 9 µM | actives 1.7% (n = 300,000) | AID 504408, 2011;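 active = mean replicate activation of at least 50% with a set share of replicates each reaching 50%; inconclusive = only one of those two conditions met; inactive = mean below 50% and too few replicates reaching it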
HSF1 inhib: HSF1 inhibitors in luciferase reporter cells, primary screen, cell-based, NIH3T3, luminescence | activity change, negative = inhibition, % at 7.5 µM (by protocol) | NIH3T3-HGL HSE-luciferase, MG132-induced, luminescence 8 h; active compounds read low | actives 0.77% (n = 300,000);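 active = more than half of replicate wells show activity change below -50%, luminescence cut by over half; inconclusive = some wells, but at most half, below -50%; inactive = no replicate well below -50%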;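 also: luciferase reports HSF-1 transcriptional activity via heat shock element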
T cruzi inh: inhibitors of intracellular T. cruzi growth, primary screen, luminescence, NIH3T3 host cells; AID 1885, 2009; T. cruzi beta-gal in NIH3T3, 90 h; inhibition, % (no concentration beside the values); actives 1.4% (n = 300,000);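 active = mean inhibition across valid replicates above about 55%, limit read from the data; inconclusive = mean below that limit but half or more replicates reach it; inactive = mean below it, under half of replicates reach it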;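 also: signal also drops with host cell toxicity which is not excluded here; higher percent means less beta-gal luminescence so fewer parasites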
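System: Mouse NIH/3T3 fibroblasts infected with β-gal-expressing T. cruzi Tulahuen C4 | Quantity: NIH/3T3 cells, 5,000 per well | Reagent: 5000 reporter trypomastigotes per well | Dosing: Compound pinned at 50 nL/well, DMSO | Schedule: 3 h host attachment, then at least 90 h co-culture | Detection: GalScreen luminescence, 60 min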
GPR7 antagonist: GPR7 receptor antagonists, primary screen, cell-based, fluorescence, single concentration; actives 1.1% (n = 290,000); Neuropeptides B/W receptor type 1 (Homo sapiens), P48145; inhibition, % at 4.4 µM; GPR7-expressing cells, fluorescence antagonist assay; AID 1861, 2009; in the data active = inhibition above about 16%, passing the limit was not always enough;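 also: cells stimulated with the agonist NPW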
Target sequence (P48145 whole entry, looked up): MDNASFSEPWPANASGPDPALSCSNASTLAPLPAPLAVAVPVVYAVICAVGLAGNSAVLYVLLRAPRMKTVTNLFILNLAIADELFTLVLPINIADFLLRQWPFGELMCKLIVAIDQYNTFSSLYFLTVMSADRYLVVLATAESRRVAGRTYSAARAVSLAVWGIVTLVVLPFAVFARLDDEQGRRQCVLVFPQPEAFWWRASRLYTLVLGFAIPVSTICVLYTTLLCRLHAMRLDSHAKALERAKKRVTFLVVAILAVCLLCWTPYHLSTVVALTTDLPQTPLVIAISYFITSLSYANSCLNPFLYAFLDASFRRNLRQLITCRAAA
Numbers stand for hits; – = inactive; ? = inconclusive; · = no result shown. An excerpt weighted towards active compounds, which were near 4.8% of everything screened.

SMILES	Jurkat NFkB inh	697 NFkB inh	HSF-1 act	HSF1 inhib	T cruzi inh	GPR7 antagonist
CCN1CCN(C(=O)/C=C/c2ccc(C)o2)CC1	–	–	–	–	–	–
O=C(C1CCC1)N1CCc2cc(S(=O)(=O)N3CCN(c4ccccn4)CC3)ccc21	–	–	63	–	–	–
C=C[C@](C)(CC[C@@]1(C)C(C)CC(OC2OC(C)C(OC3OC(COC(C)=O)C(O)C(O)C3O)C(O)C2O)[C@@]2(C)C(C)=CCCC12)OC1OC(C)C(O[C@@H]2O[C@@H](C)C(O)C(O)[C@H]2O)C(O)C1O (stereo not given in full)	–	–	·	·	·	·
CCOc1ccccc1CN1CCNC(=O)C1CC(=O)NCc1nccn1CC (stereo not given)	–	–	67	–	–	–
Cc1ccc(CNC(=O)CNS(=O)(=O)c2ccc(Br)s2)cc1	–	–	–	–	–	–
O=C(CN(c1ccc(Br)cc1)S(=O)(=O)c1ccc(Cl)c([N+](=O)[O-])c1)NCCc1ccccc1	–	–	–	–	75	–
Cc1ccnc(SCC(=O)Nc2sccc2C#N)n1	–	–	–	–	–	–
O=C(C1=C[C@@H](c2ccc(C(F)(F)F)cc2)C[C@@H](OCc2ccc(CO)cc2)O1)N1CCN(Cc2ccc3c(c2)OCO3)CC1	–	–	–	–	–	–
COCCNC(=O)C(c1ccc(F)cc1)N(CCOC)C(=O)CCC(=O)Nc1ccccn1 (stereo not given)	–	–	–	–	–	–
COc1cc(C(=O)NNC(=S)NC(=O)c2ccc(Cl)cc2)cc(OC)c1OC	–	–	–	–	70	–
CN1CCc2c(sc(NC(=O)c3ccc4ccccc4c3)c2C(N)=O)C1	–	–	–	–	54.9	–
CCOC(=O)C(C)Oc1cccc2c(=O)n(CC(=O)Nc3ccc4c(c3)OCCO4)ccc12 (stereo not given)	–	–	–	–	–	–
CC(=O)OCCCNc1cc(Sc2ccc(C)cc2)c2nonc2c1[N+](=O)[O-]	–	–	–	-80	–	–
O=S(=O)(c1ccc2c(c1)C(O)c1ccccc1CC2)C(F)(F)F (stereo not given)	–	–	·	·	·	·
Cn1c(=O)c2c(nc(Oc3ccc4ccccc4c3)n2C)n(C)c1=O	–	–	–	–	–	–
NS(=O)(=O)c1ccc(NC2=CC(=O)C(=O)c3ccccc32)cc1	–	–	–	-70	–	–
Cc1cc(S(=O)(=O)N2CCCc3ccccc32)ccc1-n1cnnn1	–	–	–	–	–	–
NS(=O)(=O)c1cccc(NC(=O)CSc2nnc(-c3ccncc3)n2C2CC2)c1	–	–	·	·	·	·
COc1ccc(CCNc2oc(-c3ccccc3OC)nc2C#N)cc1	–	–	95	–	–	–
Fc1ccc(COc2ccc(Br)cc2CNCc2ccncc2)cc1	–	–	–	–	71	–
Cc1ccccc1C(=O)NC(=S)Nc1ccccc1C(=O)O	–	–	–	–	–	–
CCCNC(=O)NC(=O)CSc1cccc(C(F)(F)F)c1	–	–	77.2	–	–	–
CCOc1ccccc1/C=N\Nc1cnn(Cc2ccccc2)c(=O)c1Cl	–	–	–	–	56	–
CC(=O)Nc1ccc(C(=O)OCCc2ccccc2)cc1	–	–	56	–	–	–
Cc1ccc(CNC(=O)c2ccc3nc4[nH]c5ccccc5c4nc3c2)cc1	·	·	–	-76.1	–	–
SMILES	Jurkat NFkB inh	697 NFkB inh	HSF-1 act	HSF1 inhib	T cruzi inh	GPR7 antagonist
Cc1cc(=O)[nH]c(-n2ncc(C#N)c2N)n1	–	–	69	–	–	–
C[C@H](CO)N1C[C@H](C)[C@@H](CN(C)Cc2ccncc2)Oc2c(NS(=O)(=O)c3ccccc3)cccc2C1=O	–	–	·	·	·	·
Cc1ccc(C(=O)NC(=C(Cl)Cl)S(=O)(=O)c2ccccc2)cc1	–	–	113.0	–	–	–
Clc1ccc(-c2csc(Nc3cccnc3)n2)cc1	–	–	–	–	58.5	–
CC1CN(C(=O)COC(=O)c2ccc(C#N)cc2)CC(C)O1 (stereo not given)	–	–	–	–	–	–
Fc1ccc(CNCc2ccco2)cc1	–	–	–	–	–	–
CN1/C(=C/c2cc[n+](C)c3ccccc23)C=Cc2ccccc21	·	·	·	·	·	–
O=c1c2ccccc2nc(SCc2cn3ccsc3n2)n1-c1ccccc1F	–	–	–	–	–	–
O=C(NC1CCCC1)C(c1ccccn1)N(Cc1ccccc1F)C(=O)c1csnn1 (stereo not given)	–	–	–	–	–	–
CC(=O)Nc1ccc(Oc2sc(C(=O)c3ccccc3)c(N)c2C#N)cc1	–	–	87	–	–	–
O=C(Nc1cccc(F)c1)N1CC=C(c2ccc(Cl)cc2)CC1	–	–	–	–	55.4	–
O=C(O)/C=C/C(=O)Nc1ccc(N2CCOCC2)nc1N1CCOCC1	–	–	–	–	–	–
COc1cccc(/C=N/NC(=S)NC2CC3CC2C2C=CCC32)c1O (stereo not given)	–	–	105.0	–	–	–
CC1(C)CC(=O)c2c(O)cc(OCc3ccc([N+](=O)[O-])cc3)cc2O1	–	–	95	–	–	–
CCN(CC)c1ccc2nc3c4ccccc4c(=O)cc-3oc2c1	–	–	–	-62.8	–	–
CCN(Cc1ccccc1)S(=O)(=O)c1ccc(F)cc1	–	–	–	-62.1	–	–
CCOC(=O)Nc1ccc2c(c1)Nc1ccccc1S2	–	–	–	–	62.5	–
Cc1ccc2nc(N(CCN(C)C)C(=O)c3ccc4c(c3)OCCO4)sc2c1	–	–	–	–	72	–
COc1cccc(NC(=O)CCSc2nnc3scc(-c4ccccc4)n23)c1	–	–	–	-72.9	–	–
CCOc1ccc(S(=O)(=O)N(CC(=O)N/N=C/c2ccc(-c3ccc([N+](=O)[O-])cc3)o2)c2ccccc2)cc1	–	–	–	–	–	–
CCOc1ccc(CCNC(=O)CS(=O)Cc2nc(-c3ccccc3C)oc2C)cc1OCC (stereo not given)	–	–	–	–	–	–
O=C(CNC(=O)c1ccccc1)N/N=C/c1ccc([N+](=O)[O-])s1	–	–	–	–	76	–
c1ccc(CNc2ncnc3sc4c(c23)CCCC4)nc1	–	–	–	–	–	–
O=C(NCC(c1ccco1)N1CCc2ccccc21)c1ccccc1F (stereo not given)	–	–	–	–	–	·
CCn1c(-c2ccccc2O)n[nH]c1=S	–	–	–	–	–	–
COc1cc(NC(=O)Cc2cccs2)ccc1-n1cnnn1	–	–	76	–	–	–

Screens (PubChem BioAssay)
